In ChEMBL document CHEMBL1687745 (Antimicrob Agents Chemother, 2009):
Converted amounts (≈) assume the structure as drawn. The source made the active and inactive calls. The calls are words filed in the database; no cut-off is given here.

Key:
[1] = system: Bacillus licheniformis; test: Antimicrobial activity against Bacillus licheniformis clinical isolate by broth microdilution method; type: functional
[2] = system: Bacillus anthracis; test: Protection against Bacillus anthracis Sterne spores induced cell death in mouse J774A1 cells assessed as live viable cells at 10 uM by Sytox green dye staining assay relative to untreated control; type: functional, J774.A1
[3] = system: Enterococcus faecalis; test: Antimicrobial activity against Enterococcus faecalis 29212 clinical isolate by broth microdilution method; type: functional
[4] = system: Enterococcus faecalis; test: Antimicrobial activity against Enterococcus faecalis clinical isolate by broth microdilution method; type: functional
How it was run: (§1)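 Broth microdilution. Log-phase cultures (5 × 10^5 CFU/ml) seeded in 96-well plates with compound from 0 to 20 µM or 1% DMSO control. Incubated at 37°C for 16 to 20 h. Growth read as absorbance at 600 nm.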

[5] = system: Klebsiella pneumoniae; test: Antimicrobial activity against Klebsiella pneumoniae 5657 by broth microdilution method; type: functional; how it was run: as §1
[6] = system: Bacillus subtilis; test: Antimicrobial activity against Bacillus subtilis clinical isolate by broth microdilution method; type: functional
[7] = system: Enterococcus faecalis; test: Antimicrobial activity against vancomycin-resistant Enterococcus faecalis ATCC 51575 by broth microdilution method; type: functional
[8] = system: Bacillus anthracis; test: microbe, parasite or virus in culture; conditions: Ames
[9] = system: Burkholderia pseudomallei; test: Antimicrobial activity against Burkholderia pseudomallei DD503 by broth microdilution method; type: functional
[10] = system: Bacillus anthracis; test: Antimicrobial activity against Bacillus anthracis Ames by broth microdilution method in presence of 10% fetal calf serum; type: functional
[11] = system: Staphylococcus aureus; test: Antibacterial activity against MBX 1090 resistant Staphylococcus aureus NCTC8325 isolates selected on 10 to 12 days of serial passage through MBX 1090; type: functional
How it was run: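 Eight independent S. aureus NCTC8325 cultures were grown with compound at 0.125× to 128× MIC. Each day, cells were passaged from the highest-concentration well still showing >50% of untreated growth, for up to 20 days. Colonies isolated from resistant cultures were confirmed by MIC assay.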

[12] = system: Staphylococcus aureus; test: Antimicrobial activity against methicillin-resistant Staphylococcus aureus 1094 by broth microdilution method; type: functional
[13] = system: Bacillus pumilus; test: Antimicrobial activity against Bacillus pumilus clinical isolate by broth microdilution method; type: functional; how it was run: as §1
[14] = system: Bacillus anthracis; test: Antimicrobial activity against Bacillus anthracis Vollum clinical isolate by broth microdilution method; type: functional
[15] = system: Bacillus anthracis; test: Antimicrobial activity against Bacillus anthracis Sterne vegetative cells by broth microdilution method; type: functional
[16] = system: Bacillus anthracis; test: Antimicrobial activity against Bacillus anthracis Sterne spores by broth microdilution method; type: functional
[17] = system: Pseudomonas aeruginosa; test: Antimicrobial activity against Pseudomonas aeruginosa PAO1 by broth microdilution method; type: functional; how it was run: as §1
[18] = system: Staphylococcus aureus; test: Antimicrobial activity against Staphylococcus aureus ATCC 25923 by broth microdilution method; type: functional; how it was run: as §1
[19] = system: HeLa; test: Effect on cell membrane integrity in human HeLa cells assessed as lactate dehydrogenase release at 32 times MIC against Staphylococcus aureus by CytoTox ONE homogenous membrane integrity assay; type: cell-based
How it was run: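 Confluent HeLa cells in DMEM treated for 1 h with a range of compound concentrations, 1% DMSO final. […] LDH activity in the supernatant measured by a membrane-integrity kit.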

[20] = system: Mycolicibacterium smegmatis; test: Antimicrobial activity against Mycobacterium smegmatis 35798 by broth microdilution method; type: functional; how it was run: as §1
[21] = system: Staphylococcus aureus; test: Antimicrobial activity against methicillin-resistant Staphylococcus aureus clinical isolate by broth microdilution method; type: functional
[22] = system: Enterococcus faecium; test: Antimicrobial activity against vancomycin-resistant Enterococcus faecium B42762 by broth microdilution method; type: functional
[23] = system: Staphylococcus aureus; test: Antibacterial activity against Staphylococcus aureus Smith infected in Swiss Webster mouse assessed as assessed as protection against microbe-induced mortality at 10 mg/kg, iv administered as single dose 15 mins post bacterial challenge measured 48 hrs post infection; type: functional
How it was run: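 Swiss Webster mice (n = 10/group) were challenged i.p. with 8.3 × 10^8 CFU. After 15 min they received a single i.v. dose in 10% dimethyl acetamide–5% dextrose in water (pH 4.0), alongside vehicle and daptomycin (10 mg/kg) controls. Survival was followed for 48 h.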

[24] = system: Yersinia pestis; test: Antimicrobial activity against Yersinia pestis by broth microdilution method; type: functional
[25] = system: Mycolicibacterium smegmatis; test: Antimicrobial activity against Mycobacterium smegmatis 700009 by broth microdilution method; type: functional; how it was run: as §1
[26] = system: Mycolicibacterium smegmatis; test: Antimicrobial activity against Mycobacterium smegmatis 19420 by broth microdilution method; type: functional; how it was run: as §1
[27] = system: Staphylococcus aureus; test: Antimicrobial activity against Staphylococcus aureus by broth microdilution method; type: functional; how it was run: as §1
[28] = system: Escherichia coli; test: Antimicrobial activity against Escherichia coli J53 clinical isolate by broth microdilution method; type: functional
[29] = system: Bacillus anthracis; test: Protection against Bacillus anthracis Sterne spores induced cell death in mouse J774A1 cells assessed as dead cells at 10 uM by Sytox green dye staining assay relative to untreated control; type: functional, J774.A1
[30] = system: Bacillus subtilis; test: Effect on bacterial membrane permeability in Bacillus subtilis BD54 upto 10 times MIC using DiSC3 fluorescent dye staining based fluorimetric assay; type: functional, organism-based
How it was run: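 B. subtilis BD54 grown in LB to OD600 0.4–0.5, washed, and resuspended to OD600 0.1 in 5 mM HEPES pH 7.4 with 20 mM glucose. Loaded with 1 µM DiSC3(5) for 10 min at room temperature, then 100 mM KCl added. […] Fluorescence read at 5 min (ex 622, em 670 nm). DNP 200 µg/ml positive control; mean ± SD of 8 wells.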

[31] = Cytotoxicity against human HeLa cells after 3 days by MTS assay in presence of 10% fetal calf serum; type: cell-based
[32] = system: Bacillus subtilis; test: Inhibition of DNA synthesis in Bacillus subtilis BD54 at 5 X MIC by [3H]thymidine incorporation assay; type: functional, organism-based
How it was run: (§2)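 Precursors were [methyl-3H]thymidine (DNA), [5-3H]uridine (RNA), L-[4,5-3H]leucine (protein) and N-acetyl-D-[1-3H]glucosamine (cell wall). Samples taken over time, precipitated with equal volume of ice-cold 20% TCA, filtered on glass fibre, and counted. cpm plotted against time.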

[33] = system: Bacillus anthracis; test: Inhibition of spore germination in Bacillus anthracis Sterne spores at MIC after 4 hrs; type: functional, organism-based
[34] = system: Bacillus anthracis; test: microbe, parasite or virus in culture; conditions: Ames; remark: listed apart in the source
[35] = system: Burkholderia cepacia; test: Antimicrobial activity against Burkholderia cepacia clinical isolate by broth microdilution method; type: functional; how it was run: as §1
[36] = system: Burkholderia thailandensis; test: Antimicrobial activity against Burkholderia thailandensis by broth microdilution method; type: functional
[37] = system: Priestia megaterium; test: Antimicrobial activity against Bacillus megaterium clinical isolate by broth microdilution method; type: functional
[38] = system: Burkholderia mallei; test: Antimicrobial activity against Burkholderia mallei ATCC 23344 by broth microdilution method; type: functional
[39] = system: Bacillus anthracis; test: Antibacterial activity against Bacillus anthracis Ames spores infected in C57BL/6 mouse assessed as mouse survival rate at 1 mg/kg, ip for 5 days every 6 hrs administered 6 hrs post bacterial challenge measured up to 20 days post infection; type: functional; conditions: route intraperitoneal
[40] = system: Brevibacillus brevis; test: Antimicrobial activity against Bacillus brevis clinical isolate by broth microdilution method; type: functional; how it was run: as §1
[41] = system: Bacillus subtilis; test: Inhibition of cell wall synthesis in Bacillus subtilis BD54 at 5 X MIC by N-acetyl-D-[1-3H] glucosamine incorporation assay; type: functional; how it was run: as §2
[42] = system: Bacillus anthracis; test: Inhibition of spore outgrowth in Bacillus anthracis Sterne spores assessed as reduction in bacterial CFU count at 0.1 ug/ml after 4 hrs relative to untreated control; type: functional, organism-based
[43] = system: Bacillus subtilis; test: Inhibition of RNA synthesis in Bacillus subtilis BD54 at 5 X MIC by [5-3H]uridine incorporation assay; type: functional; how it was run: as §2
[44] = system: Bacillus subtilis; test: Inhibition of protein synthesis in Bacillus subtilis BD54 at 5 X MIC by L-[4,5-3H]leucine incorporation assay; type: functional, organism-based; how it was run: as §2

## C(=C\c1cc2ccc(C3=NCCN3)cc2[nH]1)/c1cc2ccc(C3=NCCN3)cc2[nH]1
[1]
  MIC: 2.3 µg/mL (≈ 5.83 µM)
[2]
  Activity: 73%
[3]
  MIC: 0.3 µg/mL (≈ 0.76 µM)
[4]
  MIC: 0.6 µg/mL (≈ 1.52 µM)
[5]
  MIC: 1.3 µg/mL (≈ 3.3 µM)
[6]
  MIC: 0.3 µg/mL (≈ 0.76 µM)
[7]
  MIC: 0.6 µg/mL (≈ 1.52 µM)
[8]
  MBC: 2.3 µg/mL (≈ 5.83 µM)
  MIC: 0.6 µg/mL (≈ 1.52 µM)
[9]
  MIC: 3.1 µg/mL (≈ 7.86 µM)
[10]
  MIC: 0.6 µg/mL
[11]
  MIC: 16 µg/mL (≈ 40.6 µM)
[12]
  MIC: 0.6 µg/mL (≈ 1.52 µM)
[13]
  MIC: 0.2 µg/mL (≈ 0.507 µM)
[14]
  MBC: 1.2 µg/mL (≈ 3.04 µM)
  MIC: 0.6 µg/mL (≈ 1.52 µM)
[15]
  MIC: 1.2 µg/mL (≈ 3.04 µM)
[16]
  MIC: 0.3 µg/mL (≈ 0.76 µM)
[17]
  MIC: 25 µg/mL (≈ 63.4 µM)
[18]
  MIC: 0.9 µg/mL (≈ 2.28 µM)
[19]
  Activity: Non-toxic
[20]
  MIC: 0.1 µg/mL (≈ 0.253 µM)
[21]
  MIC: 2.3 µg/mL (≈ 5.83 µM)
[22]
  MIC: 0.3 µg/mL (≈ 0.76 µM)
[23]
  survival at 10 mg/kg: 80%
[24]
  MIC: 13 µg/mL (≈ 33 µM)
[25]
  MIC: 0.2 µg/mL (≈ 0.507 µM)
[26]
  MIC: 0.2 µg/mL (≈ 0.507 µM)
[27]
  MIC: 1.2 µg/mL (≈ 3.04 µM)
[28]
  MIC: 0.6 µg/mL (≈ 1.52 µM)
[29]
  Activity: 27%
[30]
  Activity: Active
[31]
  CC50 at 72 h: 10 µg/mL
[32]
  inhibition: Active
[33]
  inhibition: inactive
[34]
  MIC: 0.2 µg/mL (≈ 0.507 µM)
[35]
  MIC: 19 µg/mL (≈ 48.2 µM)
[36]
  MIC: 19 µg/mL (≈ 48.2 µM)
[37]
  MIC: 0.6 µg/mL (≈ 1.52 µM)
[38]
  MIC: 1.6 µg/mL (≈ 4.06 µM)
[39]
  survival at 1 mg/kg: 100%
[40]
  MIC: 0.6 µg/mL (≈ 1.52 µM)

## O=C(O)c1cn(C2CC2)c2cc(N3CCNCC3)c(F)cc2c1=O [CIPROFLOXACIN]
[41]
  inhibition: Active
[5]
  MIC: 0.2 µg/mL (≈ 0.604 µM)
[7]
  MIC: 0.6 µg/mL (≈ 1.81 µM)
[12]
  MIC: 5 µg/mL (≈ 15.1 µM)
[17]
  MIC: 0.1 µg/mL (≈ 0.302 µM)
[18]
  MIC: 0.3 µg/mL (≈ 0.905 µM)
[42]
  inhibition: Active
[20]
  MIC: 0.2 µg/mL (≈ 0.604 µM)
[22]
  MIC: 20 µg/mL (≈ 60.4 µM)
[25]
  MIC: 0.4 µg/mL (≈ 1.21 µM)
[43]
  inhibition: Active
[26]
  MIC: 0.1 µg/mL (≈ 0.302 µM)
[44]
  inhibition: Active
[32]
  inhibition: Active
